Active and inactive are the calls of the source. No cut-off for these calls is given here.
Columns and labels:
A-375 = experiment: Cytotoxicity against human A375 cells after 96 hrs by MTT assay; format: functional, cell-based; conditions: A-375, 96 h
Summary of the method: (§1)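 Cells were seeded at 5000/well in DMEM (M4Be) or RPMI-1640 (others) and attached overnight. They were then exposed for 96 h at 37 °C, 5% CO2 to 10^-4 to 10^-10 […] in 1% DMSO/medium. MTT was added for 4 h, formazan dissolved in isopropanol/1 M HCl, and OD read at 570 nm. Survival was taken as % of vehicle control and IC50 as 50% growth inhibition. ≥3 experiments in triplicate; mean ± SD.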

LS174T = experiment: Cytotoxicity against human LS174T cells after 96 hrs by MTT assay; format: functional, cell-based; summary of the method: as §1
Raji = experiment: Cytotoxicity against human Raji cells after 96 hrs by MTT assay; format: functional, cell-based; summary of the method: as §1
[1] = Toxicity in ip dosed Swiss mouse; format: organism-based; conditions: in vivo
Summary of the method: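 Single intraperitoneal doses of 30 to 300 mg/kg given to healthy Swiss mice. Compound dissolved in intralipid/DMSO (50:50, v/v) because of poor water solubility. Read-out is the 50% lethal dose (LD50).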

[2] = Cytotoxicity against human M4Be cells after 96 hrs by MTT assay; format: functional, cell-based; summary of the method: as §1
MCF7 = experiment: Cytotoxicity against human MCF7 cells after 96 hrs by MTT assay; format: functional, cell-based; conditions: MCF7, 96 h; summary of the method: as §1
[3] = Cytotoxicity against human RPMI7591 cells after 96 hrs by MTT assay; format: functional, cell-based
M4Be = experiment: Antitumor activity against human M4Be cells xenografted Swiss nude mouse assessed as reduction in tumor volume at 20 mg/kg, ip administered twice a week for 3 weeks measured from day 18 to day 55; format: functional, organism-based; design: dose 20 mg/kg
Summary of the method: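 Female Swiss nude mice (7 weeks old) were given 3×10^6 M4Be cells s.c. in the flank. At ~0.7 cm3 they were randomized, 6 per group, and received 20 mg/kg twice weekly (Mon/Thu) for 3 weeks in intralipid/DMSO (50:50), with the cycle repeated after 15 days. Controls received vehicle. Calipers twice weekly, V = 0.5ab². Repeated-measures ANOVA with contrast test, significance 0.02. Mean ± SEM.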

SMILES	IC50 (A-375) [µM]	also measured
Cc1cccc(Cl)c1Nc1nc2ccccc2n2c(CC(C)C)cnc12	> 400	–
CCc1c2c(nc3ccc(OC(=O)N4CCC(N5CCCCC5)CC4)cc13)-c1cc3c(c(=O)n1C2)COC(=O)[C@]3(O)CC [IRINOTECAN]	–	IC50 (LS174T): 1.16 µM
CN(Cc1cnc2nc(N)nc(N)c2n1)c1ccc(C(=O)N[C@@H](CCC(=O)O)C(=O)O)cc1 [METHOTREXATE]	–	IC50 (Raji): 0.04 µM
CNc1nc2ccccc2n2c(CCc3ccccc3)cnc12	–	LD50 [1]: > 300 mg/kg; IC50 [2]: 2.58 µM; IC50 (MCF7): 1.08 µM; IC50 [3]: 4.23 µM; Activity (M4Be): Active; IC50 (LS174T): 4.12 µM; IC50 (Raji): 6.23 µM
CNc1nc2ccccc2n2cncc12	85.3	–
CNc1nc2ccccc2n2c(CC(C)C)cnc12	31.6	–
CNc1nc2ccccc2n2nc(CC(C)C)cc12	78.6	–
CC(C)Cc1cnc2c(N(C)C)nc3ccccc3n12	66.3	–
Nc1nc2ccccc2n2c(CCc3ccccc3)cnc12	2.35	–
CN(C)c1nc2ccccc2n2cncc12	121	–
CC(C)Cc1cc2c(N(C)C)nc3ccccc3n2n1	101	–
CNc1nc2ccccc2n2c(-c3ccccc3)ncc12	> 400	–
CN(C)c1nc2ccccc2n2c(CCc3ccccc3)cnc12	80.1	–
Cc1cccc(Cl)c1Nc1nc2ccccc2n2c(CCc3ccccc3)cnc12	329	–
CNc1nc2ccccc2n2c(C)ncc12	100	–
CC(C)Cn1cnc2c(N)nc3ccccc3c21 [IMIQUIMOD]	–	IC50 [2]: 33.5 µM; IC50 [3]: 53.7 µM; IC50 (LS174T): 34.4 µM
Clc1nc2ccccc2n2c(CCc3ccccc3)cnc12	24	–
COc1nc2ccccc2n2c(CCc3ccccc3)cnc12	47.8	–

Reference: ChEMBL document CHEMBL1157427, “In vitro and in vivo anti-tumoral activities of imidazo[1,2-a]quinoxaline, imidazo[1,5-a]quinoxaline, and pyrazolo[1,5-a]quinoxaline derivatives” (Bioorg Med Chem, 2008)
